Screening data from PubChem.
RBBP9 inhibitor: human RBBP9 inhibitors, primary screen, biochemical, fluorescence polarization, FP-Rh probe, HTS; Serine hydrolase RBBP9 (Homo sapiens), O75884; hit rate 0.2% among 220,000; inhibition, % at 7.94 µM; recombinant RBBP9;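 active means inhibition above the campaign mean of all tested compounds plus 3 SD, cut at about 14% in these data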;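 further: plate controls were DMSO wells with RBBP9 for no effect and wells lacking RBBP9 protein for full effect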
Target sequence (O75884 whole entry, looked up): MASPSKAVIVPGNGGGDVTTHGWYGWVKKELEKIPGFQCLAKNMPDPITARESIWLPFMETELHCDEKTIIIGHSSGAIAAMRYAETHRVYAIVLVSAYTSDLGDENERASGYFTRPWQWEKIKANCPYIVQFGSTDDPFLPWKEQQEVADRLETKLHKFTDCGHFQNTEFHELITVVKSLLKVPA
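System: RBBP9 protein | Quantity: 2.5 µM RBBP9 dispensing solution, before mixing | Reagent: FP-Rh probe, 375 nM dispensing solution | Timing: Enzyme-compound preincubation 30 min, then probe labeling 45 min, 25 °C | Measured by: Fluorescence polarization | Read-out: % inhibition | Replication: One well per compound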
PME-1 primary: PME-1 inhibitors via competitive probe labeling, primary screen, biochemical, fluorescence polarization, FP-Rh probe, HTS | Protein phosphatase methylesterase 1 (Homo sapiens), Q9Y570 | inhibition, % at 5.9 µM | recombinant PME-1 | hit rate 0.53% among 320,000;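 active means inhibition above the campaign mean of all compounds plus 3 SD, cut at about 26% in these data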;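 further: competitive labeling of PME-1 active site by serine hydrolase directed probe; 0% = PME-1 with DMSO and 100% = wells lacking PME-1 enzyme; inhibitors block probe labeling so polarization falls and inhibition rises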
LYPLA1 counter: LYPLA1 inhibitors, primary screen, counter-screen for PME1 inhibitor project, biochemical, fluorescence polarization, FP-Rh probe ABPP; Acyl-protein thioesterase 1 (Homo sapiens), O75608; recombinant LYPLA1; inhibition, % at 5.9 µM; hit rate 0.16% among 320,000;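 active means inhibition above the mean of all tested compounds plus 3 SD, set per campaign, cut at about 14% in these data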;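 further: inhibitors block serine hydrolase probe labeling of LYPLA1 so polarization falls; 0% = enzyme with DMSO and 100% = wells lacking LYPLA1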
Target sequence (O75608 whole entry, looked up): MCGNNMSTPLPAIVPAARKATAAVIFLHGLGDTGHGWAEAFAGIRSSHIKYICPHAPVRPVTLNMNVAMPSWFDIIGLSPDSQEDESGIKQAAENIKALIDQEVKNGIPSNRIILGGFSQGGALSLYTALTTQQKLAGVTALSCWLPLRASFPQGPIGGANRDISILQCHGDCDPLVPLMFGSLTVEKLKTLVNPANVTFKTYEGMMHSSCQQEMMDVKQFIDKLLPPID
LYPLA2 counter: LYPLA2 inhibitors, primary screen, counter-screen for PME1 inhibitor project, biochemical, fluorescence polarization, FP-Rh probe ABPP. Acyl-protein thioesterase 2 (Homo sapiens), O95372. hit rate 0.38% among 320,000. inhibition, % at 5.9 µM. recombinant LYPLA2. AID 2177, 2009;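 active means inhibition above the screen-wide mean plus 3 SD, limit set per campaign, cut at about 26% in these data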;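 further: 0% = LYPLA2 with DMSO and 100% = wells lacking LYPLA2 enzyme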
Fam108B inh: mouse Fam108B serine hydrolase inhibitors, primary screen, counter-screen for RBBP9 inhibitor project, biochemical, fluorescence polarization | recombinant Fam108B, FP-Rh probe fluorescence polarization | inhibition, % at 9.51 µM | hit rate 0.33% among 300,000;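 active means inhibition above the screen mean inhibition plus 3 SD, computed separately per campaign, cut at about 18% in these data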;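 further: inhibitors lower polarization as less probe binds the enzyme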
Fam108b inh conf: mouse Fam108b serine hydrolase inhibitors, confirmation, counter-screen for RBBP9 inhibitor project, biochemical, fluorescence polarization, triplicate; AID 1978, 2009; hit rate 44% among 930; inhibition, % at 9.51 µM; shares compounds with Fam108B inh; recombinant Fam108b, FP-Rh probe fluorescence polarization;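 active means inhibition above a limit from the primary screen, the mean over all compounds plus 3 SD, cut at about 19% in these data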;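 further: 0% = median of active Fam108b wells and 100% = catalytically dead S170A mutant; inhibitors free the probe so polarization falls as inhibition rises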
Fam108b inh: inhibition of mouse Fam108b by HTS hits, late-stage follow-up, biochemical, gel-based ABPP, soluble recombinant form. fluorophosphonate probe. inhibition, % at 20 µM. shares compounds with Fam108B inh. hit rate 44% among 260; in the data active means inhibition above about 40%
LYPLA1 conf: LYPLA1 inhibitors, retest, confirmation, counter-screen for PME1 inhibitor project, biochemical, fluorescence polarization, FP-Rh probe ABPP. shares compounds with LYPLA1 counter. recombinant LYPLA1. inhibition, % at 5.9 µM. hit rate 69% among 480;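 active means mean inhibition across replicates above the hit cutoff set in the primary screen, cut at about 15% in these data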;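 further: loss of FP-Rh probe labeling of LYPLA1 seen as lower polarization; 0% = LYPLA1 with DMSO and 100% = wells lacking LYPLA1 enzyme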
LYPLA2 conf: LYPLA2 inhibitors, retest, confirmation, counter-screen for PME1 inhibitor project, biochemical, fluorescence polarization, FP-Rh probe ABPP. shares compounds with LYPLA2 counter. recombinant LYPLA2. inhibition, % at 5.9 µM. hit rate 72% among 1,100. AID 2232, 2010;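 active means mean inhibition across replicates above the hit cutoff set in the primary screen, cut at about 26% in these data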;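 further: blocked labeling of the enzyme by serine hydrolase FP-Rh probe lowers polarization; 0% = enzyme with DMSO and 100% = wells lacking LYPLA2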
Active calls of the source: *; . = no result shown; ! = a repeat was not active. Only some compounds are listed: those with a hit (about 0.99% of all), similar ones and a draw of the others.

SMILES | RBBP9 inhibitor | PME-1 primary | LYPLA1 counter | LYPLA2 counter | Fam108B inh | others
O=C1c2ccccc2C2(c3ccc(Cl)cc3)NCCN12 (stereo not drawn) | 1 | 4 | -3 | 4 | 3
Nc1c(C(=O)NCCCc2ccccc2)c2nc3ccccc3nc2n1Cc1cccs1 | -4 | 2 | -2 | 0 | 34* | Fam108b inh conf=21*
NP(=O)(OCCCCc1ccccc1)Oc1ccccc1Cl (stereo not drawn) | . | 41* | 19* | 25 | -3 | LYPLA1 conf=9
CC(=O)c1ccc2c(c1)C1C(Cl)C(Sc3ccccc3[N+](=O)[O-])CC1C(C(=O)O)N2 (stereo not drawn) | 11 | 31* | 1 | 13 | 56* | Fam108b inh conf=5
O=C(N/N=C/c1c(O)n(Cc2ccccc2)c(=O)[nH]c1=O)c1ccccc1O | 1 | 1 | -5 | 1 | 21* | Fam108b inh conf=42*;Fam108b inh=0
Oc1c(Cl)c(Cl)c(Cl)c(Cl)c1Cl | . | 19 | 9 | 28* | -3 | LYPLA2 conf=34*
O=C(O)c1cccc2c1NC(C(=O)O)C1CC(Sc3ccccc3[N+](=O)[O-])C(Cl)C21 (stereo not drawn) | 6 | 18 | 12 | 29* | 75* | Fam108b inh conf=54*;Fam108b inh=0;LYPLA2 conf=12
Cc1ccc(C)c(NC(=O)CCNC(=O)N2C[C@H]3C[C@@H](C2)c2cccc(=O)n2C3)c1 | . | 5 | 0 | 6 | -2
CC(=O)N1CC(=O)Nc2ccc(C)cc2C1c1ccccc1 (stereo not drawn) | . | 1 | 1 | 6 | -1
Cc1ccc(Cn2nnnc2CN2CCC(n3nnc4cc(C(F)(F)F)ccc43)CC2)cc1 | -2 | -1 | -1 | 15 | 3
CN(C)[C@@H]1C(=O)C(C(N)=O)=C(O)[C@@]2(O)C(=O)C3=C(O)c4c(O)cccc4[C@@](C)(O)[C@H]3[C@H](O)[C@@H]12 | 5 | -6 | -3 | 4 | 59* | Fam108b inh conf=67*!;Fam108b inh=0
CCN(CC)C(=O)c1ccc(NC(=O)COc2ccc(-c3nn(C)c(=O)c4ccccc34)cc2)cc1 | . | 0 | 13 | 32* | 3 | LYPLA2 conf=31*
Cc1c(C(c2ccc(Cl)cc2Cl)c2c(O)c3ccccc3oc2=O)c(=O)n(-c2ccccc2)n1C (stereo not drawn) | -9 | 3 | 1 | 9 | 2
Cc1ccc(Cn2nnnc2CN2CCC(n3nnc4cc(C)ccc43)CC2)cc1 | -2 | -7 | -1 | 27* | -2 | LYPLA2 conf=24
CC(=NCCN1CCOCC1)c1c(O)n(Cc2ccccc2)c(=O)[nH]c1=O | -7 | 5 | -2 | -2 | -2
CCCCCn1c(N)c(C(=O)NCc2cccs2)c2nc3ccccc3nc21 | -2 | 10 | -2 | 8 | 5
CC(=NCCN1CCCCC1)c1c(O)n(-c2ccccc2)c(=O)[nH]c1=O | 2 | 9 | -2 | -4 | 2
CN(C)[C@@H]1C(=O)C(C(N)=O)=C(O)[C@@]2(O)C(=O)C3=C(O)c4c(O)cccc4[C@@](C)(O)C3C[C@@H]12 (stereo partly drawn) | . | -4 | 0 | 6 | 5
CC(C(=O)Nc1ccc(Br)cc1C(=O)c1ccccc1)N1CCOCC1 (stereo not drawn) | 4 | -8 | 6 | -3 | -2
CC(=NCCc1c[nH]c2ccccc12)c1c(O)n(Cc2ccccc2)c(=O)[nH]c1=O | -4 | 5 | -2 | 31* | -2 | LYPLA2 conf=27*
Cc1cc(C(=O)N2CCC3(CC2)OCCO3)no1 | . | -3 | 1 | 0 | -1
CCC1=Nc2cc(C(=O)N3CCC4(CC3)OCCO4)ccc2Sc2ccc(Br)cc21 | . | -7 | -6 | -9 | 2
